Experimental data taken from ChEMBL document CHEMBL3525906, “A comprehensive assessment of repaglinide metabolic pathways: impact of choice of in vitro system and relative enzyme contribution to in vitro clearance” (Drug Metab Dispos, 2012).

What was measured:
Liver microsome [1] = test: Drug metabolism in human liver microsomes assessed as 3'-hydroxy repaglinide formation by LC-MS/MS method; type: ADME
[2] = Drug metabolism in human hepatic S9 fraction assessed as 3'-hydroxy repaglinide formation by LC-MS/MS method; type: ADME, Liver
[3] = Unbound intrinsic clearance in human hepatic S9 fraction assessed as 3'-hydroxy repaglinide formation measured per mg of protein at 0.5 to 150 uM by LC-MS/MS method; type: ADME, tissue-based, Liver; conditions: s9, 150 µM
Cytochrome P450 3A4 = Cytochrome P450 3A4 (Homo sapiens, UniProt P08684); test: Unbound intrinsic clearance in human recombinant CYP3A4 expressed in insect cells assessed as enzyme-mediated 3'-hydroxy repaglinide formation per nanomole of protein at 0.5 to 150 uM by LC-MS/MS method; type: ADME
Cytochrome P450 3A4, sequence (P08684 whole entry): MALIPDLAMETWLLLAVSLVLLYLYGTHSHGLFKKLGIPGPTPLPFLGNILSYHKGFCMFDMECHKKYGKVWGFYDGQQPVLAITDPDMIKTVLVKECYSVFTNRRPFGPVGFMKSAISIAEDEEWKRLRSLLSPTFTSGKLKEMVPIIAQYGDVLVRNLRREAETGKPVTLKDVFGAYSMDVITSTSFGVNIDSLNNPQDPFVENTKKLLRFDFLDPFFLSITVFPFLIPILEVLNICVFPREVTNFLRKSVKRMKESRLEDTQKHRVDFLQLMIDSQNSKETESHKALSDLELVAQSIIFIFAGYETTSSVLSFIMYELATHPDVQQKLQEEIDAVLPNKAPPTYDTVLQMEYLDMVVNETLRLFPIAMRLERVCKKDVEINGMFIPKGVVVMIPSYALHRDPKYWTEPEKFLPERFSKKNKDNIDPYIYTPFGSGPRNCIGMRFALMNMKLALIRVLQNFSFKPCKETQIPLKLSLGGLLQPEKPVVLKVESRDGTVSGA

Cytochrome P450 2C8 [4] = target: T1, Cytochrome P450 2C8 (Homo sapiens, UniProt P10632); test: Unbound intrinsic clearance in human recombinant CYP2C8 expressed in insect cells assessed as enzyme-mediated 3'-hydroxy repaglinide formation per nanomole of protein at 0.5 to 150 uM by LC-MS/MS method; type: ADME
T1 sequence (P10632 whole entry): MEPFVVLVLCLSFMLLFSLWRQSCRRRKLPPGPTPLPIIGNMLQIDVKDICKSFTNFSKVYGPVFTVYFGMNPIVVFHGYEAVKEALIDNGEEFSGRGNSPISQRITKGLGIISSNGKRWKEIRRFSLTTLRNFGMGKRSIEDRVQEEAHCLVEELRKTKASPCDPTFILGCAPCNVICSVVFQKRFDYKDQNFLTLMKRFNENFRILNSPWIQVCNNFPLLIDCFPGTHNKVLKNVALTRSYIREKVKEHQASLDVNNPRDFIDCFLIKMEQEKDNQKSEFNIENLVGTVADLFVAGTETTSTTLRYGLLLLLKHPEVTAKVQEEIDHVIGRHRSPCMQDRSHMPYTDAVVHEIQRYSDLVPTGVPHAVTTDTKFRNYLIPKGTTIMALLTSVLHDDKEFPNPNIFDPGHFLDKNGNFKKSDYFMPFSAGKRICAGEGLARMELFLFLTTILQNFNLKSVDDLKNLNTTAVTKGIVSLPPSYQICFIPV

Hepatocyte [5] = test: Drug metabolism in human hepatocytes assessed as 2-despiperidyl-2-amino repaglinide formation measured per 10^6 cells at 0.5 to 150 uM by LC-MS/MS method; type: ADME, cell-based
Liver microsome [6] = test: Drug metabolism in human liver microsomes assessed as 2-despiperidyl-2-amino repaglinide formation measured per mg of protein at 0.5 to 150 uM by LC-MS/MS method; type: ADME
[7] = Fraction metabolism via UGT in human hepatic S9 fraction; type: ADME, Liver
[8] = Half life in type 2 diabetes patient; type: ADME, organism-based; conditions: human, in vivo
Homo sapiens [9] = species: Homo sapiens; test: Drug metabolism in human patient assessed as fold change in metabolite M2/M1 AUC ratio at 0.25 mg co-treated with telithromycin and montelukast relative to telithromycin and montelukast non-treated patient; type: ADME, organism-based; conditions: in vivo
Homo sapiens [10] = species: Homo sapiens; test: Drug metabolism in human patient assessed as fold change in metabolite M2/M4 AUC ratio at 0.25 mg co-treated with gemfibrozil on various time intervals relative to gemfibrozil non-treated patient; type: ADME, organism-based; conditions: in vivo
Homo sapiens [11] = species: Homo sapiens; test: Drug metabolism in human patient assessed as fold change in metabolite M2/M4 AUC ratio at 0.25 mg co-treated with montelukast relative to montelukast non-treated patient; type: ADME, organism-based; conditions: in vivo
Homo sapiens [12] = species: Homo sapiens; test: Ratio of AUC in human patient at 0.25 mg to AUC in human patient at 0.25 mg co-treated with gemfibrozil on various time intervals; type: ADME, organism-based; conditions: in vivo
Homo sapiens [13] = species: Homo sapiens; test: Ratio of AUC in variable SLCO1B1 genotype human patient at 0.25 mg to AUC in variable SLCO1B1 genotype human patient at 0.25 mg co-treated with gemfibrozil; type: ADME, organism-based; conditions: in vivo
Homo sapiens [14] = species: Homo sapiens; test: Ratio of AUC in variable OATP1B1 genotype human patient at 0.25 mg to AUC in ariable OATP1B1 genotype human patient at 0.25 mg co-treated with gemfibrozil on various time intervals; type: ADME, organism-based; conditions: in vivo
Homo sapiens [15] = species: Homo sapiens; test: Ratio of AUC in human patient at 0.25 mg to AUC in human patient at 0.25 mg co-treated with telithromycin; type: ADME, organism-based; conditions: in vivo
Homo sapiens [16] = species: Homo sapiens; test: Ratio of AUC in human patient at 0.25 mg to AUC in human patient at 0.25 mg co-treated with trimethoprim; type: ADME, organism-based; conditions: in vivo
Homo sapiens [17] = species: Homo sapiens; test: Drug metabolism in human patient assessed as fold change in metabolite M2/M1 AUC ratio at 0.25 mg co-treated with gemfibrozil on various time intervals relative to gemfibrozil non-treated patient; type: ADME, organism-based; conditions: in vivo
Homo sapiens [18] = species: Homo sapiens; test: Drug metabolism in variable SLCO1B1 genotype containing human patient assessed as fold change in metabolite M2/M1 AUC ratio at 0.25 mg co-treated with gemfibrozil relative to gemfibrozil non-treated patient; type: ADME, organism-based; conditions: in vivo
Liver microsome [19] = test: Drug metabolism in human liver microsomes assessed as 2-despiperidyl-2-amino repaglinide formation by LC-MS/MS method; type: ADME
Liver microsome [20] = test: Unbound intrinsic clearance in human liver microsomes assessed as 2-despiperidyl-2-amino repaglinide formation measured per mg of protein at 0.5 to 150 uM by LC-MS/MS method; type: ADME
Summary of the method: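 Pooled HLM, 0.3 mg/ml, in 0.1 M phosphate pH 7.4 with 10 mM MgCl2 and NADPH regenerating system. Repaglinide at 8 levels, 0.5-150 μM; 37°C, 10 min. Metabolites by LC-MS/MS against authentic standards; fu_inc 0.85. Duplicates on three occasions.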

Liver microsome [21] = test: Drug metabolism in human liver microsomes assessed as glucuronide formation measured per mg of protein at 0.5 to 150 uM by LC-MS/MS method; type: ADME
Liver microsome [22] = test: Drug metabolism in human liver microsomes assessed as glucuronide formation by LC-MS/MS method; type: ADME
[23] = Drug metabolism in human hepatic S9 fraction assessed as glucuronide formation by LC-MS/MS method; type: ADME, Liver
Hepatocyte [24] = test: Unbound intrinsic clearance in human hepatocytes assessed as glucuronide formation measured per 10^6 cells at 0.5 to 150 uM by LC-MS/MS method; type: ADME, cell-based
Liver microsome [25] = test: Unbound intrinsic clearance in human liver microsomes assessed as glucuronide formation measured per mg of protein at 0.5 to 150 uM by LC-MS/MS method; type: ADME
Cytochrome P450 2C8 [26] = target: T1, Cytochrome P450 2C8; test: Unbound intrinsic clearance in human recombinant CYP2C8 expressed in insect cells assessed as enzyme-mediated 2-despiperidyl-2-amino repaglinide formation per nanomole of protein at 0.5 to 150 uM by LC-MS/MS method; type: ADME
Hepatocyte [27] = test: Drug metabolism in human hepatocytes assessed as 2-despiperidyl-2-(5-carboxypentylamine) repaglinide formation measured per 10^6 cells at 0.5 to 150 uM by LC-MS/MS method; type: ADME, cell-based
[28] = Drug metabolism in human hepatic S9 fraction assessed as 2-despiperidyl-2-(5-carboxypentylamine) repaglinide formation by LC-MS/MS method; type: ADME, Liver
Hepatocyte [29] = test: Unbound intrinsic clearance in human hepatocytes assessed as 2-despiperidyl-2-(5-carboxypentylamine) repaglinide formation measured per 10^6 cells at 0.5 to 150 uM by LC-MS/MS method; type: ADME, cell-based
[30] = Unbound intrinsic clearance in human hepatic S9 fraction assessed as 2-despiperidyl-2-(5-carboxypentylamine) repaglinide formation measured per mg of protein at 0.5 to 150 uM by LC-MS/MS method; type: ADME, tissue-based, Liver; conditions: s9, 150 µM

CCOc1cc(CC(=O)N[C@@H](CC(C)C)c2ccccc2N2CCCCC2)ccc1C(=O)O [REPAGLINIDE]
Km (Liver microsome [1]): 9 µM | Km [2]: 13 µM | CL free [3]: 2.7 µL/min/mg | CL free (Cytochrome P450 3A4): 2 µL/min/nmol | CL free (Cytochrome P450 2C8 [4]): 70 µL/min/nmol | Vmax (Hepatocyte [5]): 23 pmol/min/10^6cells | Vmax (Liver microsome [6]): 170 pmol/min/mg | Fm [7]: 0.2 | half-life [8]: 1 h | fold change (FC) (Homo sapiens [9]): 4.3 | fold change (FC) (Homo sapiens [10]): 0.94 | fold change (FC) (Homo sapiens [11]): 0.98 | Ratio (Homo sapiens [12]): 5 | Ratio (Homo sapiens [13]): 7.3 | Ratio (Homo sapiens [14]): 1 | Ratio (Homo sapiens [15]): 1.8 | Ratio (Homo sapiens [16]): 1.6 | fold change (FC) (Homo sapiens [17]): 0.39 | fold change (FC) (Homo sapiens [18]): 0.38 | Km (Liver microsome [19]): 47 µM | CL free (Liver microsome [20]): 4.1 µL/min/mg | Vmax (Liver microsome [21]): 170 pmol/min/mg | Km (Liver microsome [22]): 37 µM | Km [23]: 47 µM | CL free (Hepatocyte [24]): 0.13 uL/min/10^6cells | CL free (Liver microsome [25]): 5.6 µL/min/mg | CL free (Cytochrome P450 2C8 [26]): 3.7 µL/min/nmol | Vmax (Hepatocyte [27]): 80 pmol/min/10^6cells | Km [28]: 47 µM | CL free (Hepatocyte [29]): 3.3 uL/min/10^6cells | CL free [30]: 3.7 µL/min/mg
